ChEMBL document CHEMBL1148379 (J Med Chem, 2004)

What was measured:
[1] = molecular target: Bifunctional dihydrofolate reductase-thymidylate synthase (Plasmodium falciparum K1, UniProt P13922, C59R/I164L/S108N); test: Inhibitory activity against triple mutant dihydrofolate reductase (C59R S108N I164L DHFR)
[2] = molecular target: Bifunctional dihydrofolate reductase-thymidylate synthase (Plasmodium falciparum K1) (UniProt P13922); test: Inhibitory activity against quadruple mutant dihydrofolate reductase (N51I C59R S108N I164L DHFR), relative to trimethoprim
How it was run: (§1)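 Wild-type and mutant P. falciparum DHFR expressed in E. coli BL21(DE3)pLysS. Ki calculated assuming inhibitors compete with substrate at the active site.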

[3] = molecular target: Bifunctional dihydrofolate reductase-thymidylate synthase (Plasmodium falciparum K1) (UniProt P13922); test: Inhibitory activity against double mutant dihydrofolate reductase (C59R S108N DHFR), relative to trimethoprim; how it was run: as §1
[4] = molecular target: Bifunctional dihydrofolate reductase-thymidylate synthase (Plasmodium falciparum K1, UniProt P13922, C59R/I164L/N51I/S108N); test: Inhibitory activity against quadruple mutant dihydrofolate reductase (N51I C59R S108N I164L DHFR)
[5] = molecular target: Bifunctional dihydrofolate reductase-thymidylate synthase (Plasmodium falciparum K1, UniProt P13922); test: Inhibitory activity against double mutant dihydrofolate reductase (C59R+S108N DHFR)
[6] = molecular target: Bifunctional dihydrofolate reductase-thymidylate synthase (Plasmodium falciparum K1) (UniProt P13922); test: Inhibitory activity against wild-type dihydrofolate reductase (S108N DHFR), relative to trimethoprim; how it was run: as §1
[7] = molecular target: Bifunctional dihydrofolate reductase-thymidylate synthase (Plasmodium falciparum K1) (UniProt P13922); test: Inhibitory activity against triple mutant dihydrofolate reductase (C59R S108N I164L DHFR), relative to trimethoprim; how it was run: as §1

Chain of Bifunctional dihydrofolate reductase-thymidylate synthase (Plasmodium falciparum K1, UniProt P13922) (P13922 whole entry): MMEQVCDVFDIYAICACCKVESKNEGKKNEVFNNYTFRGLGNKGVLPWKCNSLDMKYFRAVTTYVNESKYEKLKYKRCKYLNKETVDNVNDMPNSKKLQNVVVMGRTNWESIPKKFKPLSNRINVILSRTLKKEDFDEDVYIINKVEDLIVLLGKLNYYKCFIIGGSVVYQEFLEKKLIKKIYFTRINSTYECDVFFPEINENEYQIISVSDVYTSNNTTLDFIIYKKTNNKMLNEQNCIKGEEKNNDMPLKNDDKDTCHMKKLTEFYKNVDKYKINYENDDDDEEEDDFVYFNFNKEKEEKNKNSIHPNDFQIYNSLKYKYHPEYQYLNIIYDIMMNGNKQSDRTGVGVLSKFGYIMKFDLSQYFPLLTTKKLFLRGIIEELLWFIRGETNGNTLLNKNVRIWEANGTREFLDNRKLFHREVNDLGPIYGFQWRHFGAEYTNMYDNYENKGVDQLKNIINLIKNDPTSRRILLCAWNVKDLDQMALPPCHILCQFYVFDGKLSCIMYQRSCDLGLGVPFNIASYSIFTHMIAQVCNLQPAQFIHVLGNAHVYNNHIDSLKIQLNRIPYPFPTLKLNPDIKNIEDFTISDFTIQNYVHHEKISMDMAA
Chain of Bifunctional dihydrofolate reductase-thymidylate synthase (Plasmodium falciparum K1, UniProt P13922, C59R/I164L/N51I/S108N) (P13922 whole entry, looked up, stated change not applied): as the sequence (P13922 whole entry) above
Chain of Bifunctional dihydrofolate reductase-thymidylate synthase (Plasmodium falciparum K1) (P13922 whole entry, looked up): as the sequence (P13922 whole entry) above
Chain of Bifunctional dihydrofolate reductase-thymidylate synthase (Plasmodium falciparum K1, UniProt P13922, C59R/I164L/S108N) (P13922 whole entry, looked up, stated change not applied): as the sequence (P13922 whole entry) above

Row | Compound | Ki [1] | Relative activity [2] | Relative activity [3] | Ki [4] | Ki [5] | Relative activity [6] | Relative activity [7]
1 | CCCOc1cc(Cc2cnc(N)nc2N)ccc1OC | 0.144 µM | 0.1 | 0.2 | 0.92 µM | 0.0521 µM | 0.2 | 0.03
2 | Nc1ncc(Cc2ccc(OCCCOc3ccccc3)cc2)c(N)n1 | 0.471 µM | 0.34 | 0.7 | 2.26 µM | 0.17 µM | 0.63 | 0.08
3 | COc1cc(Cc2cnc(N)nc2N)ccc1OCc1cc(OC)c(OC)c(OC)c1 | 0.0476 µM | – | – | 0.124 µM | – | – | –
4 | CCCOc1ccc(Cc2cnc(N)nc2N)cc1 | 1.09 µM | 0.2 | 0.9 | 1.52 µM | 0.211 µM | 1.5 | 0.2
5 | CCCCCCCOc1cc(Cc2cnc(N)nc2N)ccc1OC | 0.292 µM | 0.1 | 0.4 | 0.445 µM | 0.104 µM | 0.3 | 0.05
6 | CCOc1cc(Cc2cnc(N)nc2N)ccc1OCCCOCCCOc1ccccc1 | 0.314 µM | 0.14 | 0.19 | 0.937 µM | 0.0469 µM | 0.22 | 0.06
7 | CCCCCOc1cc(Cc2cnc(N)nc2N)ccc1OC | 0.253 µM | 0.1 | 0.5 | 0.444 µM | 0.135 µM | 0.2 | 0.04
8 | COc1cc(Cc2c(C)nc(N)nc2N)ccc1OCc1ccccc1 | 0.0663 µM | 0.01 | 0.4 | 0.0934 µM | 0.0895 µM | 0.3 | 0.01
9 | Nc1ncc(Cc2ccc(OCCCc3ccccc3)cc2)c(N)n1 | 3.04 µM | 0.12 | 0.44 | 0.801 µM | 0.0581 µM | 0.57 | 0.54
10 | COc1ccc(Cc2cnc(N)nc2N)cc1OCc1ccccc1 | 0.63 µM | 0.2 | 0.6 | 1.13 µM | 0.143 µM | 0.7 | 0.11
11 | Nc1ncc(Cc2ccc(OCCCOCCCOc3ccccc3)cc2)c(N)n1 | 0.264 µM | 0.24 | 0.45 | 1.59 µM | 0.108 µM | 0.68 | 0.05
12 | COc1cc(Cc2cnc(N)nc2N)ccc1OCCCc1ccccc1 | 3.1 µM | 0.17 | 0.33 | 1.12 µM | – | 0.17 | 0.54
13 | COc1ccc(Cc2cnc(N)nc2N)cc1OC [DIAVERIDINE] | 2.65 µM | 2.1 | 1 | 13.9 µM | 0.235 µM | 1.1 | 0.5
